Only a selection was taken, and hits are over-represented in it overall.
Xi reactivation – X-chromosome reactivation activator; XiGFP mouse fibroblasts, % GFP-positive cells imaging, 3 d; cells co-treated with 5-aza-dC sensitizer; scaled so ellipticine positive control = 100%; activation, % at 7.58 µM; actives 0.055% (n = 360,000); AID 743238;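 active = mean normalized replicate activation at least 10% and every replicate at or above 10%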
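material = 68-5-11 XiGFP fibroblast line | medium = DMEM plus 5-aza-dC sensitizer | schedule = 3 days compound exposure | benchmarks = positive control ellipticine, 6 µM final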
E-sel inducer – E-selectin induction on HUVECs; P16581; HUVEC E-selectin immunofluorescence imaging; normalized: neutral wells 0, TNF-alpha wells 100; activation, % at 7.58 µM; actives 0.37% (n = 260,000);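 active = mean E-selectin-positive cell signal at least 10% of the positive control, reached in at least 60% of replicates, without over 20% cell loss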
Target sequence (P16581 whole entry, looked up): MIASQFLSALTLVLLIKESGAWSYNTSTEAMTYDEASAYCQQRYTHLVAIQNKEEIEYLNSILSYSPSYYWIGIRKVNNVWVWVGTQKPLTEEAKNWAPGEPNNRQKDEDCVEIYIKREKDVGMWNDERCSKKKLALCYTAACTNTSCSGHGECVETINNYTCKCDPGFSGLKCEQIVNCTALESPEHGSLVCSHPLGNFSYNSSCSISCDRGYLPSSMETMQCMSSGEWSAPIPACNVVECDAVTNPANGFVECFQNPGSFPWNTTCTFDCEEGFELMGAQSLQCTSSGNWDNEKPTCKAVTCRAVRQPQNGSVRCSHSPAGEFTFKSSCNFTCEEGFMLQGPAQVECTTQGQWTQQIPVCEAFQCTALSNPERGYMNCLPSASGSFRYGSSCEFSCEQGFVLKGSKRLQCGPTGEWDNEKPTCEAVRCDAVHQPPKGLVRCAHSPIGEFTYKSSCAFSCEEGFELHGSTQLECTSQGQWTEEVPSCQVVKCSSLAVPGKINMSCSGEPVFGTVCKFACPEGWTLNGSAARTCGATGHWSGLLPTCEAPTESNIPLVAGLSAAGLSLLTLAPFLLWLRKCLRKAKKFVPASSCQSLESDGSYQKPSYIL
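Assay system: HUVEC, human umbilical vein endothelial cells / Amount: 3,000 HUVEC/well / Controls: TNF-alpha positive control, DMSO neutral control / Compound dosing: single concentration / Medium: EGM-2 over gelatin coat / Evaluation: percent E-selectin-positive cells / Signal: immunofluorescence imaging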
A number is an active result; n = inactive; x = not tested or not shown.

SMILES	Xi reactivation	E-sel inducer
C[C@@H]1CN([C@H](C)CO)C(=O)c2cccc(NC(=O)C3CCOCC3)c2O[C@H]1CN(C)C(=O)Nc1ccccc1	n	173
Cc1ccn2c(=O)nc(SCC(=O)N3CCCc4ccccc43)nc2c1	n	x
O=C(C[C@H]1C=C[C@@H](NC(=O)Nc2ccccc2F)[C@H](CO)O1)NCc1ccc(F)cc1	n	n
Cc1noc(C)c1NC(=O)Nc1ccc2c(c1)CC(=O)N([C@H](C)CO)C[C@H](C)[C@@H](CN(C)S(=O)(=O)c1ccccc1)O2	n	n
CC(C)[C@H]1C(=O)N[C@H](c2ccccc2)CC=CC[C@@H](C)Oc2ccccc2C(=O)N1C (mixture of isomers)	n	x
COc1ccc(OC)c(/C=C2\NC(=O)NC2=O)c1	n	n
C[C@@H]1CN([C@H](C)CO)C(=O)c2cccc(NC(=O)C3CC3)c2O[C@@H]1CN(C)CC1CC1	n	77
C[C@H](CO)N1C[C@H](C)[C@@H](CN(C)S(=O)(=O)c2cn(C)cn2)Oc2ccc(NC(=O)Nc3ccccc3)cc2CC1=O	n	n
Nc1nnc(SCC(=O)Nc2nnc(-c3ccccc3)o2)s1	n	n
COc1ccccc1CNC(=O)C[C@H]1CC[C@@H]2[C@H](COC[C@H](O)CN2Cc2cccc(-c3ccncc3)c2)O1	n	n
C[C@@H](NC(=O)C[C@H]1CC[C@H]2[C@@H](COc3ccc(NS(=O)(=O)c4ccc(Cl)cc4)cc3C(=O)N2C)O1)c1ccccc1	n	n
C[C@H](CO)N1C[C@H](C)[C@@H](CN(C)Cc2ccc(C(F)(F)F)cc2)Oc2c(NS(C)(=O)=O)cccc2C1=O	n	197.7
O=C(NN1CCOCC1)c1ccc(Cl)cc1[N+](=O)[O-]	n	45
CC(=O)C1=C(C)Nc2ncnn2C1c1ccc(F)cc1 (stereo not drawn)	n	n
C[C@@H]1CN([C@H](C)CO)C(=O)c2cc(NC(=O)CCN3CCOCC3)ccc2O[C@@H]1CN(C)Cc1ccncc1	n	36
CC(C)(C)C(=O)/C=c1\s/c(=C\c2ccc(-c3ccc([N+](=O)[O-])cc3)o2)c(=O)n1CC(=O)NC(N)=O	110	n
CNC[C@@H]1Oc2ccc(NS(C)(=O)=O)cc2C(=O)N([C@@H](C)CO)C[C@@H]1C	n	33
Cc1ccc(OCc2nc(-c3cccnc3)no2)cc1C	n	424
CCCC(=O)Nc1ccc2c(c1)OC[C@H](C)N(C(C)=O)C[C@H](C)[C@@H](OC)CN(C)C2=O	n	n
O=C(Nc1ccc2c(c1)[C@H]1C[C@@H](CC(=O)N3CCCCC3)O[C@H](CO)[C@H]1O2)C1CCOCC1	n	n
CC(=O)N1Cc2ccccc2C(C)CC12CCCCC2 (stereo not drawn)	n	n
COc1ccc(S(=O)(=O)Nc2cccc3c2O[C@H](CN(C)C(=O)Nc2c(C)noc2C)[C@H](C)CN([C@@H](C)CO)C3=O)cc1	n	63.4
C[C@@H]1CN([C@H](C)CO)C(=O)Cc2cc(NC(=O)c3ccncc3)ccc2O[C@@H]1CN(C)Cc1ccc(Oc2ccccc2)cc1	n	n
COc1ccc(CN(C)C[C@H]2Oc3ccc(NC(=O)Nc4ccccc4)cc3CC(=O)N([C@@H](C)CO)C[C@@H]2C)cc1	n	n
CC1=NC(C)(C)Cc2cc(C)c(C)cc21	n	n
SMILES	Xi reactivation	E-sel inducer
CC(C)NC(=O)Nc1cccc2c1O[C@@H](CN(C)Cc1ccccc1)[C@@H](C)CN([C@@H](C)CO)C2=O	n	n
C[C@H]1CN([C@@H](C)CO)C(=O)c2cc(NC(=O)Nc3ccc(C(F)(F)F)cc3)ccc2O[C@H]1CN(C)S(=O)(=O)c1ccccc1	n	n
COc1cc(NS(=O)(=O)c2ccc(C)cc2)c2c(c1N)C(=O)c1ccccc1C2=O	n	127
Cc1cc(C)nc(NC(N)=NC(C)c2ccccc2)n1 (stereo not drawn)	n	185
CC(C)NC(=O)Nc1ccc2c(c1)C(=O)N([C@@H](C)CO)C[C@@H](C)[C@@H](CN(C)C(=O)NC1CCCCC1)OCCCC[C@@H](C)O2	n	n
CCOC(=O)[C@]12CCC=C1N(CCC1=CCCCC1)C(=O)[C@H](CC(=O)NCCc1ccccc1OC)C2	n	180
COc1cccc2c1C(=O)c1c(O)c3c(c(O)c1C2=O)CC(O)(C(C)=O)CC3OC1CC(N(C)C)C(O)C(C)O1 (stereo not drawn)	n	x
COc1ccc(OCCNC(=O)C(Cc2c[nH]c3ccccc23)NC(C)=O)cc1 (stereo not drawn)	n	x
CC1(C)COC(c2cccc([N+](=O)[O-])c2)OC1	n	n
C[C@H](CO)N1C[C@H](C)[C@@H](CN(C)S(=O)(=O)c2cn(C)cn2)Oc2ccc(NC(=O)c3ccncc3)cc2CC1=O	n	n
O=C(NC1CCCC1)C1C(c2ccc(C(F)(F)F)cc2)=Nc2ccccc2N1C(=O)c1ccco1 (stereo not drawn)	n	n
Cc1noc(C)c1COc1ccccc1C(=O)N1CCN(S(=O)(=O)c2ccc(F)c(F)c2)CC1	n	94
CCCC(=O)Nc1ccc2c(c1)C(=O)N(C)[C@@H]1CC[C@@H](CC(=O)NC3CCCC3)O[C@H]1CO2	n	n
CNC[C@@H]1Oc2ccc(NS(C)(=O)=O)cc2C(=O)N([C@@H](C)CO)C[C@H]1C	n	n
CCC(=O)Nc1ccc2c(c1)C(=O)N(C)[C@@H]1CC[C@H](CC(=O)Nc3cccc(OC)c3)O[C@@H]1CO2	n	n
O=C(Nc1cccc(S(=O)(=O)NCc2ccco2)c1)c1cccc(Cl)c1	n	200
O=S(=O)(c1ccc(F)cc1)N1CCN(c2ncccn2)CC1	x	n
CCn1c2ccccc2c2nnc(SCN3C(=O)c4ccccc4C3=O)nc21	x	121
O=C(C[C@@H]1CC[C@@H]2[C@H](COC[C@H](O)CN2C(=O)Nc2ccccc2)O1)NCc1ccncn1	n	n
COc1ccc(S(=O)(=O)N[C@H]2CC[C@H](CCNC(=O)Cc3ccccn3)O[C@H]2CO)cc1	n	n
COc1ccc(S(=O)(=O)Nc2ccc3c(c2)C(=O)N([C@@H](C)CO)C[C@H](C)[C@@H](CN(C)C(=O)Nc2cccc4ccccc24)O3)cc1	n	80.3
COc1ccc(CN(C)C[C@H]2Oc3ccc(NC(=O)c4ccncc4)cc3CC(=O)N([C@H](C)CO)C[C@H]2C)cc1	n	n
O=C(C[C@H]1CC[C@H]2[C@@H](COC[C@H](O)CN2Cc2nccs2)O1)NCc1ccccc1	n	n
C[C@H](NC(=O)C[C@H]1CC[C@H]2[C@@H](COC[C@H](O)CN2C(=O)Nc2ccccc2)O1)c1ccccc1	n	n
CC(C)NC(=O)Nc1ccc2c(c1)C(=O)N([C@@H](C)CO)C[C@@H](C)[C@@H](CN(C)S(=O)(=O)c1ccc(F)cc1)OCCCC[C@@H](C)O2	n	n
SMILES	Xi reactivation	E-sel inducer
C[C@@H]1CN([C@H](C)CO)C(=O)Cc2cc(NC(=O)Nc3ccccc3)ccc2O[C@@H]1CN(C)S(=O)(=O)c1cn(C)cn1	n	n
C[C@H](CO)N1C[C@H](C)[C@H](CN(C)Cc2ccncc2)Oc2ccc(NC(=O)CCN3CCOCC3)cc2C1=O	n	n
CC(=O)NC(Cc1c[nH]c2ccccc12)C(=O)NCCc1ccccn1 (stereo not drawn)	n	45.7
CCn1c2ccccc2c2nnc(SCc3ccccc3)nc21	n	n
C[C@H](CO)N1C[C@H](C)[C@H](CN(C)Cc2ccc(C(F)(F)F)cc2)Oc2c(NS(C)(=O)=O)cccc2C1=O	n	n
Cc1noc(C)c1S(=O)(=O)Nc1ccc2c(c1)CC(=O)N([C@@H](C)CO)C[C@H](C)[C@@H](CN(C)Cc1ccncc1)O2	n	x
